# Activity calls are given as the source filed them.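 The calls were made as follows, unless noted: active = mean duplicate potentiation above the buffer control mean plus 5 SD of buffer wells; inactive = the rest.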
# Columns and labels:
# [1] = thallium flux activation in parental CHO cells, counter-screen for KCNQ1 potentiator project (AID 493006;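 active = duplicate-averaged activation above buffer control mean plus 5 SD of those controls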); settings: parental CHO-K1 cells, FluxOR thallium flux, at 10 µM; stronger effect = higher value
# Procedure, shortened: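 Test system: parental CHO-K1 cells, FluxOR dye-loaded / Probe or stimulus: potassium plus thallium depolarizing stimulus, 5x stock 12.5 mM K2SO4, Tl2SO4 / Timing: overnight 37 °C plating, 90 min dye, 20 min dark compound / Measured by: kinetic thallium-flux fluorescence / Read-out: max-minus-min fluorescence over baseline, percent of buffer-to-R-L3 span / Benchmarks: buffer and R-L3 controls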
# [2] = molecular target: Potassium voltage-gated channel subfamily KQT member 1 (Homo sapiens) (UniProt P51787); assay: KCNQ1 potassium channel potentiators, confirmation, FluxOR thallium flux, CHO cells, duplicates (AID 493007;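 active = potentiation averaged over duplicate wells exceeding buffer-only control mean by more than 3 SD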;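 as to outcome: cells depolarized by a potassium plus thallium sulfate stimulus after compound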;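 as to potentiation: 0% = buffer-only wells and 100% = R-L3 activator control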); settings: KCNQ1 cell line, FluxOR thallium flux fluorescence, at 10 µM; stronger effect = higher value, % of reference activator effect, buffer zero
# Procedure, shortened: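 Assay system: CHO cells carrying KCNQ1 | Controls: Buffer and R-L3 controls | Schedule: FluxOR dye loading 90 min, compound exposure 20 min, room temperature | Read-out: Baseline-normalized fluorescence change, percent of buffer-to-R-L3 range | Replicates: Each compound tested in duplicate | Technique: Kinetic thallium influx fluorescence with FluxOR dye, 10 s baseline, 110 s post-stimulus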
# [3] = molecular target: Potassium voltage-gated channel subfamily KQT member 2 (Rattus norvegicus) (UniProt O88943); assay: rat KCNQ2 channel potentiation, selectivity assay for KCNQ1 potentiator project, KCNQ2-CHO-K1 cells (AID 493009); settings: FluxOR thallium flux fluorescence, at 10 µM; stronger effect = higher value, scaled: buffer 0, activator control 100;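 also: assay conditions were tuned for KCNQ1 rather than KCNQ2 modulators; signal is max minus min fluorescence divided by baseline after thallium stimulus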
# [4] = molecular target: Potassium voltage-gated channel subfamily KQT member 1 (Homo sapiens) (UniProt P51787); assay: KCNQ1 channel current potentiators, confirmation, orthogonal assay for KCNQ1 potentiator project, IonWorks patch clamp, KCNQ1-CHO cells (AID 493184;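 active = current rise at least 3 SD above the untreated control mean in each of two repeat wells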); settings: automated patch clamp current, at 10 µM; stronger effect = higher value
# Procedure, shortened: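 Material: KCNQ1-expressing CHO cells; doses: 10 µM final, single point; probe or stimulus: voltage step from -90 mV holding to +40 mV, 2,000 ms; signal: automated voltage clamp, amphotericin B perforated patch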
# Chain of Potassium voltage-gated channel subfamily KQT member 1 (Homo sapiens) (P51787 whole entry, looked up): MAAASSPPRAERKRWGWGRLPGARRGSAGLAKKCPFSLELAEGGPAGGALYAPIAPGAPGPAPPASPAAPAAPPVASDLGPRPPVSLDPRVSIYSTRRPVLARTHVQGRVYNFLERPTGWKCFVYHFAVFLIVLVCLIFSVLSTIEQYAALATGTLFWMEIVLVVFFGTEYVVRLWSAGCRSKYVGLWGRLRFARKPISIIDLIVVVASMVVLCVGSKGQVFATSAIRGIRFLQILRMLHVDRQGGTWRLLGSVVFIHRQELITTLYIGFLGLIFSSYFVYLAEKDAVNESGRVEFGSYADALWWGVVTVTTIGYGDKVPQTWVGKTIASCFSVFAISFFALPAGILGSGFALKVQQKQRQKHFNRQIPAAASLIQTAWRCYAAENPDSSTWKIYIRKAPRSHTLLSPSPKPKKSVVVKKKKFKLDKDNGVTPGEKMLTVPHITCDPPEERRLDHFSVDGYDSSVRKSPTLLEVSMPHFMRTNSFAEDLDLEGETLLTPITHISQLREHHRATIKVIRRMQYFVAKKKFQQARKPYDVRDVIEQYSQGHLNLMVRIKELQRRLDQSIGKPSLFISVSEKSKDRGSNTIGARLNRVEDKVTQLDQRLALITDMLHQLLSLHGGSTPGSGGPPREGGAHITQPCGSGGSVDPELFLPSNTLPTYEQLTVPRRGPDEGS
# Chain of Potassium voltage-gated channel subfamily KQT member 2 (Rattus norvegicus) (O88943 whole entry, looked up): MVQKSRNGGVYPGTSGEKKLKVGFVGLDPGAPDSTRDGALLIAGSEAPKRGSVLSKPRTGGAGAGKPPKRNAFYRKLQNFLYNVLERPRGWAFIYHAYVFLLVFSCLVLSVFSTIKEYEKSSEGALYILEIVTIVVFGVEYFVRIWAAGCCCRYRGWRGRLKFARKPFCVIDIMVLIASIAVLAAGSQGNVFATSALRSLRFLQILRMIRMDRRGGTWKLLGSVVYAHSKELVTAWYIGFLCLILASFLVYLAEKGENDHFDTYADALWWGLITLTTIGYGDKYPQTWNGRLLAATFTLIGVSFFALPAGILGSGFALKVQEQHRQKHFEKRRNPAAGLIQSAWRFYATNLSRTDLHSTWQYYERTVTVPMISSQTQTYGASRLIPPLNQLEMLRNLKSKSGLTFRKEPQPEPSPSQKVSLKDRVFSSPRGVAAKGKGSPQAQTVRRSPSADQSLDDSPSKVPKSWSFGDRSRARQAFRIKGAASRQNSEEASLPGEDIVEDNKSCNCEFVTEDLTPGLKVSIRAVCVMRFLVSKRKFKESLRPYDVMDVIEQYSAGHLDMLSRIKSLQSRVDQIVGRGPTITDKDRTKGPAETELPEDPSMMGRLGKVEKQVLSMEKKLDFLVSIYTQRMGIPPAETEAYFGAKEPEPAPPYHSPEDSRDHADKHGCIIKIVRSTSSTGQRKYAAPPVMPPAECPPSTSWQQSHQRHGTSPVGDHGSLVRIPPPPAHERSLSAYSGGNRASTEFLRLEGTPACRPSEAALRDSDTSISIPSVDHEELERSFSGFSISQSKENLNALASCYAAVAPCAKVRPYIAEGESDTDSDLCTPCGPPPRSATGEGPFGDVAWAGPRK
Compound,outcome [1],potentiation [2],outcome [3],outcome [4],activation [1],potentiation [3],outcome [2]
CCOC(=O)c1c(NS(=O)(=O)c2cccc(OC)c2)sc2c1CCC2,inactive,59% (active),inactive,inactive,,,
O=C1NN(c2ccccc2)C(=O)/C1=C\c1cccc(OC(=O)c2cccs2)c1,,61.5% (active),,inactive,187% (active),202% (active),
COCCN(C(=O)COC(=O)/C=C/c1cccs1)c1c(N)n(Cc2ccccc2)c(=O)[nH]c1=O,inactive,,inactive,inactive,,,inactive
CCCS(=O)(=O)c1c(S(=O)(=O)CCC)c2c(C(N)=O)cccn2c1C(=O)c1ccc(F)cc1,inactive,,inactive,inactive,,,inactive
COc1cc(CN2CCN(c3cccc(Cl)c3)CC2)cc(OC)c1OC,inactive,,inactive,inactive,,,inactive
CC1=NN(C(=O)c2csc(C)c2C)C(O)(C(F)(F)F)C1 (stereo not given),inactive,,inactive,inactive,,,inactive
CCOC(=O)c1c(NC(=S)NCCc2ccccc2)sc2c1CC(C(C)C)OC2 (stereo not given),inactive,32% (active),,inactive,,146% (active),
CN1CCN(S(=O)(=O)c2cccc(C(=O)Nc3cc(Cl)ccc3N3CCOCC3)c2)CC1,inactive,,inactive,inactive,,,inactive
CCOC(=O)C1=NN(C(=O)c2ccc(OC)cc2)C(O)(c2ccc(Cl)cc2)C1 (stereo not given),,136% (active),,inactive,456% (active),428% (active),
O=C(NC(=S)N1CCN(c2ccc(C(F)(F)F)cc2[N+](=O)[O-])CC1)c1cccs1,,75% (active),,inactive,176% (active),215% (active),
OC(c1ccccc1)c1cccnc1 (stereo not given),,22% (active),,inactive,146% (active),155% (active),
Cc1cccc(S(=O)(=O)Nc2cccc3c2C(=O)c2ccccc2-3)c1,inactive,43.5% (active),,inactive,,152% (active),
O=C(COc1ccc(C(=S)N2CCC(Cc3ccccc3)CC2)cc1)N1CCOCC1,inactive,,inactive,inactive,,,inactive
COc1cc(CNCCN2CCOCC2)ccc1OCc1ccc(Cl)cc1Cl,inactive,,inactive,inactive,,,inactive
Cc1ccccc1Cn1c(O)c(N=NC(=S)Nc2ccccc2F)c2ccccc21,inactive,36% (active),inactive,inactive,,,
Cc1ccc(N(C(=O)c2ccco2)C(C(=O)NC2CCCC2)c2cccnc2)cc1C (stereo not given),inactive,,inactive,inactive,,,inactive
COc1ccc(-c2nc(CS(=O)CC(=O)NC3CCCC3)c(C)o2)cc1OC (stereo not given),,85% (active),,inactive,168% (active),244% (active),
COc1cccc(C(=O)NNC(=O)C(=O)Nc2ccc(C)cc2)c1,,92% (active),,inactive,206% (active),308% (active),
Cc1cccc(-n2c(=S)[nH]c3sc4c(c3c2=O)CCc2ccccc2-4)c1,,149% (active),,inactive,240% (active),330% (active),
Cn1cc(-c2nnnn2-c2ccccc2)c(=O)c2ccccc21,inactive,,inactive,inactive,,,inactive

Compound,outcome [1],potentiation [2],outcome [3],outcome [4],activation [1],potentiation [3],outcome [2]
Cc1sc2nc(C(C)C)nc(SCC(=O)N3c4ccccc4CC3C)c2c1C (stereo not given),,47.5% (active),,inactive,164% (active),177% (active),
C=CCn1c(=S)[nH]c2sc3c(c2c1=O)CCC3,,124% (active),,inactive,364% (active),301% (active),
COc1cc(CN(C)CC2CCCN(CCc3cccc(C(F)(F)F)c3)C2)ccc1O (stereo not given),inactive,43% (active),inactive,inactive,,,
S=c1[nH]nc(-c2ccc(Cl)cc2Cl)n1-c1ccc(Cl)cc1,,43% (active),,inactive,154% (active),167% (active),
O=C(Nc1nc(=O)c2ccccc2s1)c1ccc(F)cc1,inactive,,,inactive,,152% (active),inactive
Cc1nc2sc(C(c3ccccc3)N3CCN(C(=O)c4ccco4)CC3)c(O)n2n1 (stereo not given),inactive,,inactive,inactive,,,inactive
COC(=O)c1ccc(/C=C/c2ccc3cccc(OC)c3n2)cc1,inactive,,inactive,inactive,,,inactive
Cc1ccnc(NC(=S)NC(=O)c2cncc(Br)c2)c1,inactive,,inactive,inactive,,,inactive
O=C(NC(=S)Nc1ccc(N2CCCCC2)cc1)c1ccco1,,180% (active),,inactive,214% (active),228% (active),
O=C(NC(=S)NC1CCCc2ccccc21)c1ccco1 (stereo not given),,122% (active),,inactive,188% (active),272% (active),
O=C(NC(=S)Nc1nc2c(s1)CSc1ccccc1-2)c1ccccc1,,68.5% (active),,inactive,170% (active),147% (active),
O=C(NC(=S)Nc1ccccc1Cl)c1cncc(Br)c1,inactive,,inactive,inactive,,,inactive
O=C(NN=C1c2ccccc2-c2ccccc21)c1ccccc1Br,inactive,37% (active),inactive,inactive,,,
N#C/C(=C\c1ccc(-c2ccccc2Cl)o1)C(=O)Nc1nc2ccccc2s1,inactive,,inactive,inactive,,,inactive
Cc1cccc(C(=O)NC(=S)N(C)C2CCCCC2)c1,,72.5% (active),,inactive,268% (active),326% (active),
CC1C/C(=C/c2ccncc2)C(=O)/C(=C/c2ccncc2)C1 (stereo not given),inactive,,inactive,inactive,,,inactive
O=C(NC(=S)NC1CCCCC1)c1ccc(Cl)cc1,,262% (active),,inactive,202% (active),390% (active),
Cn1nc(SCC(=O)O)sc1=S,inactive,,inactive,inactive,,,inactive
Cc1ccc(-c2n[nH]c(=S)nc2-c2ccc(C)cc2)cc1,,32% (active),,inactive,160% (active),159% (active),
Cn1c(=O)nc2n(Cc3ccccc3)c3ccccc3cc-2c1=O,inactive,,inactive,inactive,,,inactive

Compound,outcome [1],potentiation [2],outcome [3],outcome [4],activation [1],potentiation [3],outcome [2]
CC(=O)c1c(-c2ccccc2)c2cc([N+](=O)[O-])ccc2[nH]c1=O,inactive,,inactive,inactive,,,inactive
O=C(NC(=S)Nc1ccccc1Cl)c1ccco1,,,,inactive,140% (active),146% (active),inactive
O=C(O)c1c2c(nc3ccccc13)/C(=C/c1cccc([N+](=O)[O-])c1)CCC2,,64% (active),,inactive,172% (active),199% (active),
CCOC(=O)c1ccc(Oc2nc(NC(C)(C)C)nc(N(C)C)n2)cc1,inactive,,inactive,inactive,,,inactive
CCOC(=O)c1sc(C)nc1C1CCN(C(=O)OCC)CC1,inactive,,inactive,inactive,,,inactive
COc1ccc(CN2CCCC(CNC(=O)c3ccc(F)cc3)C2)c(C)c1C (stereo not given),inactive,,inactive,inactive,,,inactive
CCC1CCC2(CC1)NNC(=S)NN2,inactive,,inactive,inactive,,,inactive
COc1ccc(-c2cc3nc(C)c(CCC(=O)NC(C)CCc4ccco4)c(C)n3n2)c(OC)c1 (stereo not given),inactive,,inactive,inactive,,,inactive
CCOC(=O)c1sc2ncnc(NCc3ccco3)c2c1C,,152% (active),,inactive,332% (active),358% (active),
COC(=O)c1sccc1NC(=O)CSc1ccccc1NS(=O)(=O)c1ccc(Cl)cc1,inactive,17.5% (active),inactive,inactive,,,
CCc1ccc(NC(=O)C(=O)NNC(=O)COc2cccc(OC)c2)cc1,,76% (active),,inactive,164% (active),251% (active),
CCN=C1SC(CC(=O)Nc2ccccc2OCC)C(=O)N1CC (stereo not given),inactive,,inactive,inactive,,,inactive
CSc1ccc(/C=N/n2c(Cc3ccc(Br)cc3)n[nH]c2=S)cc1,inactive,174% (active),,inactive,,168% (active),
S=c1nn[nH]n1C12CC3CC(CC(C3)C1)C2,,51.5% (active),,inactive,206% (active),210% (active),
COCCn1c(=S)[nH]c2sc3c(c2c1=O)CCC(C)C3 (stereo not given),,191% (active),,inactive,541% (active),514% (active),
CSc1nc(C)cc(OCC(=O)N/N=C/c2ccccc2O)n1,inactive,,inactive,inactive,,,inactive
Cc1cccc(C(=O)NC(=S)NNC(=O)COc2ccc(Cl)cc2)c1,,52% (active),,inactive,140% (active),186% (active),
Cc1cc(Nc2cc(N3CCN(C)CC3)nc(Sc3ccc(NC(=O)C4CC4)cc3)n2)n[nH]1,,30% (active),,inactive,140% (active),144% (active),
Cc1cccc(/C=C2/S/C(=N/N=C3\CC4CCC3(C)C4(C)C)NC2=O)c1 (stereo not given),inactive,28% (active),inactive,inactive,,,
CC1CCc2sc(-c3n[nH]c(=S)o3)cc2C1 (stereo not given),,30% (active),,inactive,207% (active),179% (active),

# From PubChem BioAssay
